Assay results taken from ChEMBL document CHEMBL4130382, “Novel unsaturated glycyrrhetic acids derivatives: Design, synthesis and anti-inflammatory activity” (Eur J Med Chem, 2017).
The source made the active and inactive calls. The calls are words filed in the database; no cut-off is given here.

Columns and labels:
[1] = Cytotoxicity against mouse RAW264.7 cells assessed as cell viability at 20 uM after 24 hrs by MTT assay (reference value: 100%); format: cell-based; conditions: read-out: Activity
Procedure, shortened: (§1)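 RAW264.7 cells seeded at 6×10^3 cells/well and cultured 24 h. Compounds diluted in DMEM for 24 h exposure. MTT 0.5 mg/mL added for 4 h, formazan dissolved in DMSO, OD read at 570 nm. Viability given as % of medium-only blank. Three independent experiments.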

RAW264.7 [2] = assay: Antiinflammatory activity in mouse RAW264.7 cells assessed as inhibition of LPS-induced NO production by measuring nitrite level at 20 uM pretreated for 2 hrs followed by LPS challenge measured after 24 hrs by Griess assay; format: functional, cell-based
Procedure, shortened: (§2)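 RAW264.7 cells grown in DMEM with 10% FBS plus penicillin/streptomycin at 37 °C and 5% CO2. Seeded at 1×10^5 cells/well and cultured 20 h. Pretreated 2 h with compounds in serum-free medium, then LPS 1 µg/mL for 24 h. Nitrite read with Griess reagent at 540 nm. Inhibition = (LPS-only − treated)/(LPS-only − medium blank) × 100%. Mean ± SD, n = 3.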

[3] = Cytotoxicity against mouse RAW264.7 cells assessed as cell viability at 40 uM after 24 hrs by MTT assay (reference value: 100%); format: cell-based; conditions: read-out: Activity; procedure, shortened: as §1
RAW264.7 [4] = assay: Antiinflammatory activity in mouse RAW264.7 cells assessed as inhibition of LPS-induced NO production by measuring nitrite level at 40 uM pretreated for 2 hrs followed by LPS challenge measured after 24 hrs by Griess assay relative to control; format: functional; procedure, shortened: as §2
RAW264.7 [5] = assay: Antiinflammatory activity in mouse RAW264.7 cells assessed as inhibition of LPS-stimulated IL-6 production preincubated for 2 hrs followed by LPS stimulaton measured after 24 hrs by ELISA; format: functional, cell-based
Procedure, shortened: (§3)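 Cells at 7×10^4/well cultured 24 h, then pretreated 2 h with 10–40 µM compound. LPS 1 µg/mL added for 24 h. IL-6 and TNF-α measured in supernatant by mouse ELISA kits.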

RAW264.7 [6] = assay: Antiinflammatory activity in mouse RAW264.7 cells assessed as inhibition of LPS-stimulated TNF-alpha production preincubated for 2 hrs followed by LPS stimulaton measured after 24 hrs by ELISA; format: functional, cell-based; procedure, shortened: as §3
RAW264.7 [7] = assay: Antiinflammatory activity in mouse RAW264.7 cells assessed as inhibition of LPS-stimulated COX-2 production at 40 uM preincubated with compound followed by LPS stimulation measured after 24 hrs by Western blot relative to control; format: functional
Procedure, shortened: (§4)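 Cells at 2×10^6/well cultured 24 h. Medium replaced with fresh medium containing 10–40 µM compound, or Bay 11-7082 20 µM as NF-κB inhibitor control, plus LPS 1 µg/mL for 24 h. Lysates in IP buffer with 1 mM PMSF; protein by BCA. Equal protein run on 12.5% SDS-PAGE, PVDF, ECL detection for iNOS and COX-2. Mean ± SD, n = 3.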

RAW264.7 [8] = assay: Antiinflammatory activity in mouse RAW264.7 cells assessed as inhibition of LPS-stimulated iNOS production at 40 uM preincubated with compound followed by LPS stimulation measured after 24 hrs by Western blot relative to control; format: functional; procedure, shortened: as §4
RAW264.7 [9] = assay: Antiinflammatory activity in mouse RAW264.7 cells assessed as inhibition of LPS-stimulated COX-2 production preincubated with compound followed by LPS stimulation measured after 24 hrs by Western blot; format: functional, cell-based; procedure, shortened: as §4
RAW264.7 [10] = assay: Antiinflammatory activity in mouse RAW264.7 cells assessed as inhibition of LPS-stimulated iNOS production preincubated with compound followed by LPS stimulation measured after 24 hrs by Western blot; format: functional, cell-based; procedure, shortened: as §4
[11] = biological target: Transcription factor p65 (Mus musculus) (UniProt Q04207); assay: Inhibition of LPS-induced NFkappaB p65 phosphorylation in mouse RAW264.7 cells preincubated with compound followed by LPS stimulation measured after 30 mins by Western blot; format: cell-based
Sequence of Transcription factor p65 (Mus musculus) (Q04207 whole entry): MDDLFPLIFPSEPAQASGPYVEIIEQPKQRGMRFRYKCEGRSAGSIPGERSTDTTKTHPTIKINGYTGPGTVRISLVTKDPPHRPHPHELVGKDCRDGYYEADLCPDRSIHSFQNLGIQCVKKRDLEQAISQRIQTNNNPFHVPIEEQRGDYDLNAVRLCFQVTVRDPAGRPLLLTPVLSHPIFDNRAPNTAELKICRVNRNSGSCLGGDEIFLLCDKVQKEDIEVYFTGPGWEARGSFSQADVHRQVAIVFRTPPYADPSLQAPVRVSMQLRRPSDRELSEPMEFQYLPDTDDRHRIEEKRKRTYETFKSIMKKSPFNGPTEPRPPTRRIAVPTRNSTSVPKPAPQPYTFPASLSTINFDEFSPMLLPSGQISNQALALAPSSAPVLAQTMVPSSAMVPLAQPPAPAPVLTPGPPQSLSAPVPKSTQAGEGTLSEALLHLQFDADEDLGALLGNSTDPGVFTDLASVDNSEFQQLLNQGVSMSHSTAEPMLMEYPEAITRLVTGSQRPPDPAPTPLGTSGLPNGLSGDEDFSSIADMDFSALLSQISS
Procedure, shortened: (§5)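 Cells at 2×10^6/well cultured 24 h, then given 10–40 µM compound with LPS 1 µg/mL for 30 min; Bay 11-7082 20 µM as control. Lysates in IP buffer with PMSF; equal protein on 12.5% SDS-PAGE, PVDF. Blocked in 5% milk/TBST, primary antibodies to phospho and total JNK, ERK1/2, p38, IκB and p65 at 1:1000 overnight at 4 °C, ECL detection. Mean ± SD, n = 3.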

[12] = biological target: Transcription factor p65 (Mus musculus) (UniProt Q04207); assay: Inhibition of LPS-induced NFkappaB p65 nuclear translocation in mouse RAW264.7 cells at 20 to 40 uM preincubated for 1 hr followed by LPS stimulation measured after 3 hrs by DAPI staining-based immunofluorescence assay; format: cell-based
Procedure, shortened: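 Cells at 7×10^4/well cultured 24 h, pretreated with 20 or 40 µM compound, then LPS 1 µg/mL for 3 h. Fixed in 4% formaldehyde, permeabilized with 0.3% Triton X-100, blocked with 5% BSA. Stained overnight with anti-p65, then Alexa Fluor 488 anti-rabbit; nuclei counterstained with DAPI and imaged.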

RAW264.7 [13] = assay: Inhibition of LPS-induced ERK phosphorylation in mouse RAW264.7 cells at 40 uM preincubated with compound followed by LPS stimulation measured after 30 mins by Western blot; format: cell-based; procedure, shortened: as §5
RAW264.7 [14] = assay: Inhibition of LPS-induced JNK phosphorylation in mouse RAW264.7 cells at 10 to 40 uM preincubated with compound followed by LPS stimulation measured after 30 mins by Western blot; format: cell-based; procedure, shortened: as §5
[15] = biological target: MAP kinase p38 (Mus musculus) (UniProt P47811+O08911+Q9WUI1+Q9Z1B7); assay: Inhibition of LPS-induced p38 MAPK phosphorylation in mouse RAW264.7 cells at 10 to 40 uM preincubated with compound followed by LPS stimulation measured after 30 mins by Western blot; format: cell-based; procedure, shortened: as §5

SMILES	viability at 24 h, 20 µM [1]	inhibition (RAW264.7 [2])	viability at 24 h, 40 µM [3]	inhibition (RAW264.7 [4])	other results
CC(C)N(C(=O)/C=C/[C@@]1(C)CC[C@]2(C)CC[C@]3(C)C(=CC(=O)[C@@H]4[C@@]5(C)CC[C@H](O)C(C)(C)[C@@H]5CC[C@]43C)[C@@H]2C1)C(C)C	95.8%	Active	–	–	–
CC(C)NC(=O)/C=C/[C@@]1(C)CC[C@]2(C)CC[C@]3(C)C(=CC(=O)[C@@H]4[C@@]5(C)CC[C@H](O)C(C)(C)[C@@H]5CC[C@]43C)[C@@H]2C1	–	Active	97.6%	–	–
CNC(=O)/C=C/[C@@]1(C)CC[C@]2(C)CC[C@]3(C)C(=CC(=O)[C@@H]4[C@@]5(C)CC[C@H](O)C(C)(C)[C@@H]5CC[C@]43C)[C@@H]2C1	–	Active	100%	Active	–
CCNC(=O)/C=C/[C@@]1(C)CC[C@]2(C)CC[C@]3(C)C(=CC(=O)[C@@H]4[C@@]5(C)CC[C@H](O)C(C)(C)[C@@H]5CC[C@]43C)[C@@H]2C1	–	Active	92%	Active	–
CC1(C)[C@@H](O)CC[C@]2(C)[C@H]3C(=O)C=C4[C@@H]5C[C@@](C)(/C=C/C(=O)NCCCN6CCOCC6)CC[C@]5(C)CC[C@@]4(C)[C@]3(C)CC[C@@H]12	–	Active	99.8%	Active	–
CC1(C)[C@@H](O)CC[C@]2(C)[C@H]3C(=O)C=C4[C@@H]5C[C@@](C)(/C=C/C(=O)O)CC[C@]5(C)CC[C@@]4(C)[C@]3(C)CC[C@@H]12	–	Active	99.2%	Active	–
CC1(C)[C@@H](O)CC[C@]2(C)[C@H]3C(=O)C=C4[C@@H]5C[C@@](C)(/C=C/C(=O)NCCCCl)CC[C@]5(C)CC[C@@]4(C)[C@]3(C)CC[C@@H]12	–	–	95%	–	–
CC1(C)[C@@H](O)CC[C@]2(C)[C@H]3C(=O)C=C4[C@@H]5C[C@@](C)(/C=C/C(=O)NNc6ccccc6)CC[C@]5(C)CC[C@@]4(C)[C@]3(C)CC[C@@H]12	94.8%	inactive	–	inactive	–
CC1(C)[C@@H](O)CC[C@]2(C)[C@H]3C(=O)C=C4[C@@H]5C[C@@](C)(/C=C/C(=O)NCCc6ccccc6)CC[C@]5(C)CC[C@@]4(C)[C@]3(C)CC[C@@H]12	93%	inactive	–	inactive	–
CCN1CCN(C(=O)/C=C/[C@@]2(C)CC[C@]3(C)CC[C@]4(C)C(=CC(=O)[C@@H]5[C@@]6(C)CC[C@H](O)C(C)(C)[C@@H]6CC[C@]54C)[C@@H]3C2)CC1	–	–	98.4%	–	inhibition at 40 µM (RAW264.7 [4]): > 70%; IC50 (RAW264.7 [5]): 15.5 µM; inhibition (RAW264.7 [5]): Dose-dependent effect; inhibition (RAW264.7 [6]): Dose-dependent effect
CN1CCN(C(=O)/C=C/[C@@]2(C)CC[C@]3(C)CC[C@]4(C)C(=CC(=O)[C@@H]5[C@@]6(C)CC[C@H](O)C(C)(C)[C@@H]6CC[C@]54C)[C@@H]3C2)CC1	–	–	96.6%	–	inhibition at 40 µM (RAW264.7 [4]): > 70%; IC50 (RAW264.7 [5]): 13.3 µM; inhibition (RAW264.7 [5]): Dose-dependent effect; inhibition (RAW264.7 [6]): Dose-dependent effect; inhibition at 40 µM (RAW264.7 [7]): 55.6%; inhibition at 40 µM (RAW264.7 [8]): 76.9%; inhibition (RAW264.7 [9]): Dose-dependent effect; inhibition (RAW264.7 [10]): Dose-dependent effect; inhibition [11]: Dose-dependent effect; inhibition [12]: Active; inhibition (RAW264.7 [13]): Active; inhibition (RAW264.7 [14]): inactive; inhibition [15]: inactive
CC(O)CNC(=O)/C=C/[C@@]1(C)CC[C@]2(C)CC[C@]3(C)C(=CC(=O)[C@@H]4[C@@]5(C)CC[C@H](O)C(C)(C)[C@@H]5CC[C@]43C)[C@@H]2C1 (stereo not given in full)	91.4%	Active	–	Active	–
CC1(C)[C@@H](O)CC[C@]2(C)[C@H]3C(=O)C=C4[C@@H]5C[C@@](C)(/C=C/C(=O)N6CCOCC6)CC[C@]5(C)CC[C@@]4(C)[C@]3(C)CC[C@@H]12	–	inactive	97.5%	inactive	–
CC1(C)[C@@H](O)CC[C@]2(C)[C@H]3C(=O)C=C4[C@@H]5C[C@@](C)(C(=O)O)CC[C@]5(C)CC[C@@]4(C)[C@]3(C)CC[C@@H]12 [ENOXOLONE]	–	Active	102%	Active	–
CCOC(=O)/C=C/[C@@]1(C)CC[C@]2(C)CC[C@]3(C)C(=CC(=O)[C@@H]4[C@@]5(C)CC[C@H](OC(C)=O)C(C)(C)[C@@H]5CC[C@]43C)[C@@H]2C1	94.3%	–	–	–	–
CC1(C)[C@@H](O)CC[C@]2(C)[C@H]3C(=O)C=C4[C@@H]5C[C@@](C)(/C=C/C(=O)NNC(N)=O)CC[C@]5(C)CC[C@@]4(C)[C@]3(C)CC[C@@H]12	96.7%	–	–	–	–
CC1(C)[C@@H](O)CC[C@]2(C)[C@H]3C(=O)C=C4[C@@H]5C[C@@](C)(/C=C/C(=O)NCCO)CC[C@]5(C)CC[C@@]4(C)[C@]3(C)CC[C@@H]12	93.6%	Active	–	Active	–
Cc1cccc(NC(=O)/C=C/[C@@]2(C)CC[C@]3(C)CC[C@]4(C)C(=CC(=O)[C@@H]5[C@@]6(C)CC[C@H](O)C(C)(C)[C@@H]6CC[C@]54C)[C@@H]3C2)c1	–	inactive	99.3%	inactive	–
CN(C)C(=O)/C=C/[C@@]1(C)CC[C@]2(C)CC[C@]3(C)C(=CC(=O)[C@@H]4[C@@]5(C)CC[C@H](O)C(C)(C)[C@@H]5CC[C@]43C)[C@@H]2C1	–	Active	99.5%	Active	–
CC(=O)O[C@H]1CC[C@]2(C)[C@H]3C(=O)C=C4[C@@H]5C[C@@](C)(/C=C/C(=O)OCc6ccccc6)CC[C@]5(C)CC[C@@]4(C)[C@]3(C)CC[C@H]2C1(C)C	96.9%	inactive	–	inactive	–
